Reference: ChEMBL document CHEMBL4043075, “Development of Fluorinated Analogues of Perhexiline with Improved Pharmacokinetic Properties and Retained Efficacy” (J Med Chem, 2017)
pIC50: −log10 of the molar value. Values belong to the compound of their own block, whether it stands above or below them. Active and inactive are the calls of the source. The rule behind the calls is not given here.

How the values were obtained:
[1] = AUC (0 to 24 hrs) in BALB/c mouse plasma at 10 mg/kg, po administered via gavage every 24 hrs for 7 days measured post last dose by LC-MS/MS analysis; assay type: ADME, organism-based; design: dose 10 mg/kg, time < 24 hr, route oral
Outline: (§1)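 Male BALB/c mice, daily oral gavage at 10 mg/kg. Plasma and myocardium sampled 1, 4, 8 and 24 h after dosing, n = 3 per timepoint. […] Myocardium:plasma ratios taken from drug concentration or from AUC. Student's t-test used.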

Heart [2] = test: Cardioprotective activity in Langendorff perfused C57BL/6 mouse heart assessed as increase in cardiac contractility at 2 uM perfused for 30 mins in presence of high fat relative to control; assay type: functional
Outline: (§2)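 Isolated C57BL/6 hearts (25-30 g) retrogradely perfused at constant 80 mmHg, 37 °C, 95% O2/5% CO2, with modified Krebs containing 1.2 mM sodium palmitate conjugated to 3% BSA. After 10 min stabilisation, 30 min perfusion with control buffer or compound at 2 or 10 µM. LVdP/dt max and min derived from LV pressure over 40 min; mean ± SEM, n = 12-19, 1-way ANOVA with Bonferroni.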

[3] = Ratio of drug level in myocardium to plasma in Sprague-Dawley rat at 10 mg/kg, po administered via gavage every 24 hrs measured at 1 hr post dose by LC-MS/MS analysis; assay type: ADME, organism-based; settings: myocardium and plasma
Outline: (§3)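 Male Sprague-Dawley rats, daily oral dosing at 10 mg/kg. Plasma sampled at 1, 2, 4, 8 and 24 h after dosing, n = 3 per timepoint. Myocardium measured at 1 and 8 h. Myocardium:plasma ratio taken from drug concentration.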

[4] = molecular target: T1, Carnitine O-palmitoyltransferase 1, muscle isoform (Rattus norvegicus, UniProt Q63704); test: Inhibition of Wistar rat heart mitochondrial CPT-1 assessed as reduction in conversion of palmitoyl CoA and L-carnitine into palmitoylcarnitine preincubated for 3 mins followed by L-carnitine and palmitoyl CoA addition measured for 3.5 mins by spectrophotometric analysis
T1 sequence (Q63704 whole entry): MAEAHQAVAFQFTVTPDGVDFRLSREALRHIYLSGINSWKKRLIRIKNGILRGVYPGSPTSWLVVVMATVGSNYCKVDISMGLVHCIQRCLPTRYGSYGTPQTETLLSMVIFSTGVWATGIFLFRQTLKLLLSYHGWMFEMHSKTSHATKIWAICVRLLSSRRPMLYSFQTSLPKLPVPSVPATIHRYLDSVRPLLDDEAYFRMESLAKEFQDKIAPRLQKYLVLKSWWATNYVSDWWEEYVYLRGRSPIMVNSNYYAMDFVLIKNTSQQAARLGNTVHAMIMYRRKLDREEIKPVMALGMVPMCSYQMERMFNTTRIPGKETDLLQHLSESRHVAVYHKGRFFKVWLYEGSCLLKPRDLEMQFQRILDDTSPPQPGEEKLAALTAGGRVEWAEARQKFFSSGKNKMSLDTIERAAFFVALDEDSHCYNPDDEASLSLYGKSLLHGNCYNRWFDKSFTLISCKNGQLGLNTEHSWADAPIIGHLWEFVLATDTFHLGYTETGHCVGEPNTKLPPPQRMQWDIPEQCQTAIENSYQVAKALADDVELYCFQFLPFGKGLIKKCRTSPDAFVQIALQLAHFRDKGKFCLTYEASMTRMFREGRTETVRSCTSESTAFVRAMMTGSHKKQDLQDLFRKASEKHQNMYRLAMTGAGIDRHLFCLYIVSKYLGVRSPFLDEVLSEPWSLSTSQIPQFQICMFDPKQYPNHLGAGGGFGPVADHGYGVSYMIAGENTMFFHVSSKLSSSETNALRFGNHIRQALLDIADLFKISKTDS

[5] = Plasma concentration in Sprague-Dawley rat at 10 mg/kg, po administered via gavage every 24 hrs measured at 1 hr post dose by LC-MS/MS analysis; assay type: ADME, organism-based; outline: as §3
[6] = Plasma concentration in Sprague-Dawley rat at 10 mg/kg, po administered via gavage every 24 hrs measured at 2 hrs post last dose by LC-MS/MS analysis; assay type: ADME, organism-based; outline: as §3
[7] = Ratio of drug level in myocardium to plasma in BALB/c mouse at 10 mg/kg, po administered via gavage every 24 hrs for 7 days measured 4 hrs post last dose by LC-MS/MS analysis; assay type: ADME, organism-based; settings: myocardium and plasma; outline: as §1
[8] = Drug uptake in BALB/c mouse myocardium at 10 mg/kg, po administered via gavage every 24 hrs for 7 days measured 8 hrs post last dose by LC-MS/MS analysis; assay type: ADME, organism-based; settings: read-out: Drug uptake; outline: as §1
[9] = Ratio of drug level in myocardium to plasma in Sprague-Dawley rat at 10 mg/kg, po administered via gavage every 24 hrs measured at 8 hrs post dose by LC-MS/MS analysis; assay type: ADME, organism-based; settings: myocardium and plasma; outline: as §3
[10] = Plasma concentration in Sprague-Dawley rat at 10 mg/kg, po administered via gavage every 24 hrs measured at 4 hrs post last dose by LC-MS/MS analysis; assay type: ADME, organism-based; outline: as §3
[11] = Drug uptake in Sprague-Dawley rat myocardium at 10 mg/kg, po administered via gavage every 24 hrs measured at 8 hrs post last dose by LC-MS/MS analysis; assay type: ADME, organism-based; settings: read-out: Drug uptake; outline: as §3
[12] = Plasma concentration in BALB/c mouse at 10 mg/kg, po administered via gavage every 24 hrs for 7 days measured 8 hrs post last dose by LC-MS/MS analysis; assay type: ADME, organism-based; outline: as §1
CYP2D6 = CYP2D6 (Homo sapiens, UniProt P10635); test: Drug metabolism assessed as human CYP2D6-mediated compound degradation by measuring half life at 5 uM up to 45 mins in presence of NADPH by LC-MS/MS analysis; assay type: ADME
[13] = Ratio of AUC (0 to 24 hrs) in myocardium to plasma in BALB/c mouse at 10 mg/kg, po administered via gavage every 24 hrs for 7 days measured post last dose by LC-MS/MS analysis; assay type: ADME, organism-based; settings: myocardium and plasma, read-out: Ratio AUC; outline: as §1
[14] = Half life in Sprague-Dawley rat liver microsomes at 3 uM up to 45 mins in presence of NADPH by LC-MS/MS analysis; assay type: ADME, microsome
[15] = Half life in human liver microsomes at 3 uM up to 45 mins in presence of NADPH by LC-MS/MS analysis; assay type: ADME, microsome
[16] = Plasma concentration in BALB/c mouse at 10 mg/kg, po administered via gavage every 24 hrs for 7 days measured 4 hrs post last dose by LC-MS/MS analysis; assay type: ADME, organism-based; outline: as §1
[17] = Drug uptake in BALB/c mouse myocardium at 10 mg/kg, po administered via gavage every 24 hrs for 7 days measured 4 hrs post last dose by LC-MS/MS analysis; assay type: ADME, organism-based; settings: read-out: Drug uptake; outline: as §1
[18] = Plasma concentration in Sprague-Dawley rat at 10 mg/kg, po administered via gavage every 24 hrs measured at 8 hrs post last dose by LC-MS/MS analysis; assay type: ADME, organism-based; outline: as §3
Heart [19] = test: Cardioprotective activity in Langendorff perfused C57BL/6 mouse heart assessed as increase in cardiac relaxation at 2 uM perfused for 30 mins in presence of high fat relative to control; assay type: functional; outline: as §2
[20] = AUC (0 to 24 hrs) in BALB/c mouse myocardium at 10 mg/kg, po administered via gavage every 24 hrs for 7 days measured post last dose by LC-MS/MS analysis; assay type: ADME, organism-based; design: time < 24 hr, dose 10 mg/kg, route oral; outline: as §1
[21] = Ratio of drug level in myocardium to plasma in BALB/c mouse at 10 mg/kg, po administered via gavage every 24 hrs for 7 days measured 1 hr post last dose by LC-MS/MS analysis; assay type: ADME, organism-based; settings: myocardium and plasma; outline: as §1
[22] = Ratio of drug level in myocardium to plasma in BALB/c mouse at 10 mg/kg, po administered via gavage every 24 hrs for 7 days measured 8 hrs post last dose by LC-MS/MS analysis; assay type: ADME, organism-based; settings: myocardium and plasma; outline: as §1
[23] = Drug uptake in Sprague-Dawley rat myocardium at 10 mg/kg, po administered via gavage every 24 hrs measured at 1 hr post last dose by LC-MS/MS analysis; assay type: ADME, organism-based; settings: read-out: Drug uptake; outline: as §3
[24] = Drug uptake in BALB/c mouse myocardium at 10 mg/kg, po administered via gavage every 24 hrs for 7 days measured 1 hr post last dose by LC-MS/MS analysis; assay type: ADME, organism-based; settings: read-out: Drug uptake; outline: as §1
[25] = Plasma concentration in BALB/c mouse at 10 mg/kg, po administered via gavage every 24 hrs for 7 days measured at 1 hr post last dose by LC-MS/MS analysis; assay type: ADME, organism-based; outline: as §1
[26] = Stability of the compound in pH 7.4 PBS buffer at 37 degC after 1 hr; assay type: physicochemical; settings: pH 7.4, 1 h
Outline: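 Compound incubated 1 h in pH 7.4 PBS at 37 °C, then checked for decomposition.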

Heart [27] = test: Cardioprotective activity against Langendorff perfused C57BL/6 mouse heart assessed as lusitropic effect at 2 uM measured for 40 mins reperfusion period in presence of high fat; assay type: functional, tissue-based; outline: as §2

Chain of CYP2D6 (P10635 whole entry): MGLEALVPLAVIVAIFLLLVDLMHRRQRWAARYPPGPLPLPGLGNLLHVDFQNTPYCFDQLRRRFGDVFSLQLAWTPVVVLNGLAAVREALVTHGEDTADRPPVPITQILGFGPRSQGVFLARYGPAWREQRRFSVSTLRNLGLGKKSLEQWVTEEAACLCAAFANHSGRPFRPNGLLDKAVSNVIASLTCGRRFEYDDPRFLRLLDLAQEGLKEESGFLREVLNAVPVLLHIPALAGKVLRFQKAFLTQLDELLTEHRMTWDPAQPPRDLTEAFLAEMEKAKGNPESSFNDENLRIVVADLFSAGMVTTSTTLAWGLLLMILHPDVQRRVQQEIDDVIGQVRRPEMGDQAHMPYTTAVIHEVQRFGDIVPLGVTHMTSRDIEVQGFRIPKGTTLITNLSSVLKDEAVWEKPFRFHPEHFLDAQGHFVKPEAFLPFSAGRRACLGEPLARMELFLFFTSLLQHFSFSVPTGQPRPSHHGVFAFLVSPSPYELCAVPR

Structure (SMILES): C1CCC(CC(C2CCCC2)C2CCC2)NC1 (configuration not stated)
half-life at 3 µM [14]: 7 min
half-life at 3 µM [15]: 51 min
Stability [26]: Stable

Structure (SMILES): FC1(F)CCCC(C(CC2CCCCN2)C2CCCCC2)C1 (configuration not stated)
pIC50 [4]: 3.67
half-life at 3 µM [14]: 35 min
half-life at 3 µM [15]: > 150 min
Stability [26]: Stable

Structure (SMILES): C1CCC(C(CC2CCCCN2)C2CCCC2)CC1 (configuration not stated)
pIC50 [4]: 4.96
half-life at 5 µM (CYP2D6): 16 min
half-life at 3 µM [14]: 19 min
half-life at 3 µM [15]: > 150 min
Stability [26]: Stable

Structure (SMILES): C1CCC(C(CC2CCCCN2)C2CC2)CC1 (configuration not stated)
half-life at 3 µM [14]: 3 min
half-life at 3 µM [15]: 124 min
Stability [26]: Stable

Structure (SMILES): C1CCC(C(CC2CCCCN2)C2CCOCC2)CC1 (configuration not stated)
pIC50 [4]: 3.15
half-life at 5 µM (CYP2D6): 7 min
half-life at 3 µM [14]: 31 min
half-life at 3 µM [15]: 84 min
Stability [26]: Stable

Structure (SMILES): C1CCC(C(CC2CCCCN2)C2CCCCC2)CC1 (racemic)
Activity (Heart [27]): Active

Structure (SMILES): Fc1ccc(C(CC2CCCCN2)C2CCCCC2)cc1 (configuration not stated)
half-life at 3 µM [14]: 7 min
half-life at 3 µM [15]: 79 min
Stability [26]: Stable

Now from value to compound, other results behind:

AUC at 24 h [1]: 876 ng·h/mL
Kp at 1 h [3]: 19
pIC50 [4]: 4.96
concentration at 1 h [5]: 99.9 ng/mL
concentration at 2 h [6]: 113 ng/mL
Kp at 4 h [7]: 4.9
concentration at 8 h [8]: 29.2 ng/mL
Kp at 8 h [9]: 11.5
concentration at 4 h [10]: 97.4 ng/mL
concentration at 8 h [11]: 361 ng/mL
concentration at 8 h [12]: 6 ng/mL
half-life at 5 µM (CYP2D6): 14 min
Kp [13]: 2.4
half-life at 3 µM [14]: 21 min
half-life at 3 µM [15]: 100 min
concentration at 4 h [16]: 28.3 ng/mL
concentration at 4 h [17]: 126 ng/mL
concentration at 8 h [18]: 31.4 ng/mL
AUC at 24 h [20]: 2110 ng·h/mL
Kp at 1 h [21]: 5.7
Kp at 8 h [22]: 4.8
concentration at 1 h [23]: 1900 ng/mL
concentration at 1 h [24]: 664 ng/mL
concentration at 1 h [25]: 116 ng/mL
Structure (SMILES): C1CCC(C(CC2CCCCN2)C2CCCCC2)CC1 (racemic) [PERHEXILINE]
fold change (FC) (Heart [2]): 2.1
fold change (FC) (Heart [19]): 3.2

pIC50 [4]: 4.85
half-life at 3 µM [14]: 11 min
half-life at 3 µM [15]: 65 min
Structure (SMILES): C1CCC(C(C[C@@H]2CCCCN2)C2CCCCC2)CC1

half-life at 3 µM [14]: 10 min
half-life at 3 µM [15]: > 200 min
Stability [26]: Stable
Structure (SMILES): C1CCC(C(CC2CCCCN2)C2CCC2)CC1 (configuration not stated)

Stability [26]: Unstable
Structure (SMILES): FC1CCC(C(CC2CCCCN2)C2CCC(F)CC2)CC1 (configuration not stated)
